# Experiments:
# [1] = test system: CQ-sensitive (CQS) and CQ-resistant (CQR) strains; conditions: strain not stated ref 11; cited from earlier work
# [2] = test system: P. falciparum (W2); assay: in vitro antimalarial activity, plasmodial LDH; type: cell-based, Plasmodium falciparum; conditions: Plasmodium falciparum, W2, 72 h, read-out: P. falciparum (W2) IC50, CQ-resistant W2 strain, 72 h
# Method in brief: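 P. falciparum-infected erythrocytes (2% parasitemia, 2% hematocrit) in RPMI 1640 with 10% human serum and 60 μg/mL amikacin. Exposed to test compound dilutions for 72 h at 37 °C under 90% N2/5% O2/5% CO2. LDH measured with Malstat reagent (30 min, room temperature), then NBT/PES for 1 h in the dark, stopped with 5% acetic acid, read at 650 nm. IC50 from dose-response curves.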
# [3] = test system: multidrug-resistant P. yoelii nigeriensis; assay: blood-schizontocidal activity against P. yoelii nigeriensis infection in mice; type: in vivo, Plasmodium yoelii nigeriensis; conditions: Swiss mice
# Method in brief: (§1)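 Swiss mice of either sex (about 15–20 g, same age), six per group, inoculated intraperitoneally on day 0 with 1 × 10^7 infected erythrocytes from a donor mouse. Oral test compound at 100, 50, 25 or 10 mg/kg, CQ diphosphate (10 mg/kg/day × 4) or vehicle started 4 h later, on D0 to D+3. Giemsa tail-blood smears on D+4 and D+7. Curative: parasites eliminated, no relapse, all mice surviving to D+60.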
# [4] = test system: P. berghei (sensitive strain); assay: blood-schizontocidal activity against P. berghei infection in mice; type: in vivo, Plasmodium berghei; conditions: Swiss mice
# Method in brief: as §1
# [5] = test system: P. falciparum (D6); assay: in vitro antimalarial activity, plasmodial LDH; type: cell-based, Plasmodium falciparum; conditions: Plasmodium falciparum, D6, 72 h, read-out: P. falciparum (D6) IC50
# [6] = test system: C. krusei ATCC6258; assay: in vitro antifungal activity; type: cell-based, Candida krusei
# Method in brief: (§2)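 Modified NCCLS broth method in Sabouraud dextrose. Inoculum set by OD630 to 1.5 × 10^3 CFU/mL. Test compound serially diluted in 20% DMSO/saline, duplicate wells, up to 20 μg/mL. Incubated 70–74 h at 35 °C; 530 nm read before and after. IC50 is 50% growth inhibition; MIC is no detectable growth. MFC from clear wells subcultured on agar. Amphotericin B control.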
# [7] = test system: MRSA (ATCC33591); assay: in vitro antibacterial activity; type: cell-based, methicillin-resistant Staphylococcus aureus; conditions: Staphylococcus aureus, ATCC33591|MRSA, read-out: MIC, MRSA
# Method in brief: (§3)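 Test compound serially diluted in 20% DMSO/saline and plated in duplicate, up to 20 μg/mL. Inoculum in cation-adjusted Mueller–Hinton broth, pH 7.3, set by OD630 to 5 × 10^5 CFU/mL. Incubated 16–20 h at 35 °C; 530 nm read before and after. IC50 is 50% growth inhibition; MIC is no detectable growth. MBC from clear wells subcultured on agar. Ciprofloxacin control.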
# [8] = test system: M. intracellulare (ATCC23068); assay: in vitro antibacterial activity, modified alamarBlue procedure; type: cell-based, Mycobacterium intracellulare; conditions: Mycobacterium intracellulare
# Method in brief: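 Modified alamarBlue microplate method. Test compound serially diluted in 20% DMSO/saline, duplicate wells, up to 20 μg/mL. Inoculum 2.0 × 10^6 CFU/mL in Middlebrook 7H9 with OADC, pH 7.3, containing 5% alamarBlue. Incubated 70–74 h at 37 °C, 10% CO2; fluorescence 544ex/590em read before and after. MIC: no blue-to-pink change. MBC by subculturing blue wells on agar. Ciprofloxacin control.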
# [9] = test system: A. fumigatus ATCC 90906; assay: in vitro antifungal activity; type: cell-based, Aspergillus fumigatus; conditions: Aspergillus fumigatus
# Method in brief: as §2
# [10] = test system: SA (ATCC29213); assay: in vitro antibacterial activity; type: cell-based; conditions: Staphylococcus aureus
# Method in brief: as §3
# [11] = test system: SK-MEL, KB, BT-549, SK-OV-3, VERO and LLC-PK1 cells; assay: cytotoxicity, neutral red uptake assay; type: cell-based, mammalian; conditions: highest test concentration 4760 ng/mL
# Method in brief: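 Cells seeded at 25 000/well and allowed 24 h to reach confluence. Test compound was then added and incubated 48 h. Viable cells were counted by a modified neutral red uptake method. The panel was four human cancer lines and two noncancerous mammalian kidney lines. Doxorubicin served as positive control and DMSO as negative control.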
# [12] = test system: C. albicans ATCC90028; assay: in vitro antifungal activity; type: cell-based, Candida albicans
# Method in brief: as §2
# [13] = test system: C. neoformans ATCC90113; assay: in vitro antifungal activity; type: cell-based, Cryptococcus neoformans; conditions: Cryptococcus neoformans
# Method in brief: as §2
# [14] = test system: C. glabrata ATCC90030; assay: in vitro antifungal activity; type: cell-based, Candida glabrata
# Method in brief: as §2
# [15] = test system: L. donovani promastigotes; assay: in vitro antileishmanial activity, alamarBlue assay; type: cell-based, Leishmania donovani; conditions: Leishmania donovani, 48 h
compound,measurement,setting,value
COc1cc(NC(C)CCCN)c2nc(C(C)(C)C)ccc2c1 (centres unmarked) [2-tert-butylprimaquine],in vitro antimalarial activity IC50,[1],0.039 µg/mL
"CCN(CC)CCCC(C)Nc1ccnc2cc(Cl)ccc12 (centres unmarked) [CQ, chloroquine, reference compound]",IC50,[2],0.14 µg/mL
same,in vitro antimalarial activity IC50,[1],0.113 µg/mL
same,P. yoelii nigeriensis blood-schizontocidal activity (mice cured/treated),"[3]; 25 mg/kg/day × 4, oral",inactive (0/6)
same,P. yoelii nigeriensis blood-schizontocidal activity (mice cured/treated),"[3]; 50 mg/kg/day × 4, oral",inactive (0/6)
same,P. yoelii nigeriensis blood-schizontocidal activity (mice cured/treated),"[3]; 100 mg/kg/day × 4, oral",inactive (0/6)
same,P. berghei blood-schizontocidal activity (mice cured/treated),"[4]; 10 mg/kg/day × 4, oral",active (2/6)
same,P. berghei blood-schizontocidal activity (mice cured/treated),"[4]; 25 mg/kg/day × 4, oral",curative (6/6)
same,P. berghei blood-schizontocidal activity (mice cured/treated),"[4]; 50 mg/kg/day × 4, oral",curative (6/6)
same,P. berghei blood-schizontocidal activity (mice cured/treated),"[4]; 100 mg/kg/day × 4, oral",curative (6/6)
same,IC50,[5],0.015 µg/mL
"CCCCCCCOc1c(OC)cc(NC(C)CCCN)c2nc(C(C)(C)C)ccc12 (centres unmarked) [compound 48, N^4-(2-tert-Butyl-5-(heptyloxy)-6-methoxyquinolin-8-yl)pentane-1,4-diamine]",C. krusei MFC,[6],5.00 µg/mL
same,C. krusei MIC,[6],5.00 µg/mL
same,MIC,[7],5 µg/mL
same,IC50,"[8]; ATCC23068, read-out: IC50 (concentration that affords 50% growth inhibition), M. intracellulare",3.72 µg/mL
same,MBC,"[8]; ATCC23068, read-out: MBC (minimum bactericidal concentration), M. intracellulare",5 µg/mL
same,MIC,"[8]; ATCC23068, read-out: MIC, M. intracellulare",5 µg/mL
same,IC50,"[9]; ATCC90906, read-out: A. fumigatus IC50",6 µg/mL
same,MFC,"[9]; ATCC90906, read-out: A. fumigatus MFC",> 20 µg/mL
same,MIC,"[9]; ATCC90906, read-out: A. fumigatus MIC",> 20 µg/mL
same,IC50,"[10]; ATCC29213, read-out: IC50 (concentration that affords 50% growth inhibition), SA",2.77 µg/mL
same,MBC,"[10]; ATCC29213, read-out: MBC (minimum bactericidal concentration), SA",20 µg/mL
same,MIC,"[10]; ATCC29213, read-out: MIC, SA",5 µg/mL
same,cytotoxicity CTX,[11],"NC (NC, not cytotoxic up to 4760 ng/mL (4.76 μg/mL))"
same,IC50,[2],0.037 µg/mL
same,C. albicans MFC,[12],10.00 µg/mL
same,C. albicans MIC,[12],10.00 µg/mL
same,IC50,"[12]; Candida albicans, ATCC90028, read-out: C. albicans IC50",4.93 µg/mL
same,MIC,"[12]; Candida albicans, ATCC90028, read-out: C. albicans MIC",10 µg/mL
same,P. yoelii nigeriensis blood-schizontocidal activity (mice cured/treated),"[3]; 25 mg/kg/day × 4, oral",inactive (0/6)
same,P. yoelii nigeriensis blood-schizontocidal activity (mice cured/treated),"[3]; 50 mg/kg/day × 4, oral",active (3/6)
same,P. yoelii nigeriensis blood-schizontocidal activity (mice cured/treated),"[3]; 100 mg/kg/day × 4, oral",active (4/6)
same,IC50,"[13]; ATCC90113, read-out: C. neoformans IC50",2.07 µg/mL
same,MFC,"[13]; ATCC90113, read-out: C. neoformans MFC",2.5 µg/mL
same,MIC,"[13]; ATCC90113, read-out: C. neoformans MIC",2.5 µg/mL
same,P. berghei blood-schizontocidal activity (mice cured/treated),"[4]; 10 mg/kg/day × 4, oral",active (4/6)
same,P. berghei blood-schizontocidal activity (mice cured/treated),"[4]; 25 mg/kg/day × 4, oral",curative (6/6)
same,P. berghei blood-schizontocidal activity (mice cured/treated),"[4]; 50 mg/kg/day × 4, oral",curative (6/6)
same,P. berghei blood-schizontocidal activity (mice cured/treated),"[4]; 100 mg/kg/day × 4, oral",curative (6/6)
same,C. glabrata MFC,[14],5.00 µg/mL
same,C. glabrata MIC,[14],5.00 µg/mL
same,IC50,[5],0.05 µg/mL
same,IC50,"[15]; read-out: L. donovani IC50, promastigotes, 48 h",5 µg/mL
same,IC90,"[15]; read-out: L. donovani IC90, promastigotes, 48 h",> 40 µg/mL
